Data: PubChem BioAssay AID624177 (Southern Research Specialized Biocontainment Screening …, 2012)
The source made the active and inactive calls.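 How the source made its calls: active means inhibition of 30% or more at any tested concentration; inactive means the rest.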

Each compound was assayed against M18 aspartyl aminopeptidase (Plasmodium falciparum) (assay: inhibition of P. falciparum M18 aminopeptidase – biochemical, QFRET fluorogenic substrate, set 2, dose response (AID 624177)). Conditions: recombinant PfM18AAP, H-Glu-NHMec fluorogenic substrate cleavage.
Summary of the method: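 Assay system – purified recombinant P. falciparum M18 aspartyl aminopeptidase (rPFM18AAP) · Input – enzyme at 5 µg/mL final · Also added – fluorogenic H-Glu-NHMec peptide substrate at 0.1 mM final · Incubation – 90 min reaction, room temperature · Measured by – NHMec fluorescence, excitation 370 nm, emission 460 nm · Controls – no-enzyme background control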

With `Cc1cccc2c(N(C)CCc3ccc(O)c(O)c3)ccnc12` as the compound, how does the IC50 read?
The IC50 was 11.9 µM.

`CN(CCc1ccc(O)c(O)c1)c1ncnc2ccccc12` was tested. Which IC50 did it give?
The IC50 was 7.69 µM.

For `Oc1ccc(CCCNc2c3c(nc4ccccc24)CCCC3)cc1O`, which IC50 is on record?
The IC50 was 10.8 µM.

Which IC50 does the source give for `CN(CCCc1ccc(O)c(O)c1)c1ccnc2ccccc12` here?
Its IC50 is 10.3 µM.

Which IC50 does the source give for `Oc1ccc(CCNc2ccnc3cc(Cl)ccc23)cc1O` here?
Its IC50 is 14.8 µM.

How did the IC50 turn out when `Cc1cccc2c(NCCc3ccc(O)c(O)c3)ccnc12` was run?
Its IC50 is 14.5 µM.

`CC(Cc1ccc(O)c(O)c1)Nc1ccnc2ccccc12` (centres undefined) was tested. Which IC50 did it give?
The IC50 was 16.6 µM.

How did the IC50 turn out when `CCN(CCc1ccc(O)c(O)c1)c1c2ccccc2nc2ccccc12` was run?
Its IC50 is 16.9 µM.

Which IC50 does the source give for `CC(C)(CNc1ccnc2ccccc12)c1ccc(O)c(O)c1` here?
Its IC50 is 47.6 µM.

With `Oc1cccc(CCNc2ccnc3ccccc23)c1O` as the compound, how does the IC50 read?
The IC50 was 16.5 µM.

With `Oc1ccc(C2CCN(c3ccnc4ccccc34)CC2)cc1O` as the compound, how does the IC50 read?
Its IC50 is 4.6 µM.

Which IC50 does the source give for `Oc1ccc(C2CCN(c3ccnc4ccccc34)C2)cc1O` (centres undefined) here?
The IC50 was 6.55 µM.

How did the IC50 turn out when `CN(CCc1ccc(O)c(O)c1)c1ccnc2cc(Cl)ccc12` was run?
The IC50 was 8.46 µM.

For `Cc1cc(N(C)CCc2ccc(O)c(O)c2)c2ccccc2n1`, which IC50 is on record?
Its IC50 is 11.9 µM.

`Oc1ccc(CCNc2ccnc3c(F)cccc23)cc1O` was tested. Which IC50 did it give?
The IC50 was 9.8 µM.

Which IC50 does the source give for `CN(CCc1ccc(O)c(O)c1)c1c2ccccc2nc2ccccc12` here?
Its IC50 is 30 µM.

For `CN(CCCc1ccc(O)c(O)c1)c1c2ccccc2nc2ccccc12`, which IC50 is on record?
Its IC50 is 40.1 µM.

With `CN(CCc1ccc(O)c(O)c1)c1ccnc2c(F)cccc12` as the compound, how does the IC50 read?
Its IC50 is 8.76 µM.

How did the IC50 turn out when `Oc1ccc(C2CCCN(c3ccnc4ccccc34)C2)cc1O` (centres undefined) was run?
The IC50 was 7.32 µM.

Same assay, conditions: recombinant PfM18AAP, H-Glu-NHMec fluorogenic substrate cleavage; at 100 µM (top of the series)

`COc1cc(Br)c(CCNc2c3c(nc4ccccc24)CCCC3)cc1OC` was tested. Which inhibition did it give?
The inhibition was “inactive”.

Which inhibition does the source give for `COc1ccc(CCN(C)c2cc(C)nc3ccccc23)cc1OC` here?
The inhibition was “inactive”.

How did the inhibition turn out when `COc1ccc(CCN(C)c2c3ccccc3nc3ccccc23)cc1OC` was run?
Its inhibition is “inactive”.

`CCN(CCc1ccc(OC)c(OC)c1)c1c2ccccc2nc2ccccc12` was tested. Which inhibition did it give?
The inhibition was “inactive”.

For `COc1ccc(CCNc2ccnc3c(F)cccc23)cc1OC`, which inhibition is on record?
The inhibition was “inactive”.

How did the inhibition turn out when `COc1ccc(C2CCN(c3ccnc4ccccc34)CC2)cc1OC` was run?
The inhibition was “inactive”.

Which inhibition does the source give for `COc1ccc(C2CCN(c3ccnc4ccccc34)C2)cc1OC` (centres undefined) here?
The inhibition was “inactive”.

How did the inhibition turn out when `COc1ccc(CCN(C)c2ccnc3cc(Cl)ccc23)cc1OC` was run?
Its inhibition is “inactive”.

Which inhibition does the source give for `COc1ccc(CCNc2cc(C)nc3ccccc23)cc1OC` here?
Its inhibition is “inactive”.

`COc1ccc(CCNC(=O)c2cc(C)ccc2N)cc1OC` was tested. Which inhibition did it give?
The inhibition was “inactive”.

`COc1ccc(CCN(C)c2ccnc3c(F)cccc23)cc1OC` was tested. Which inhibition did it give?
The inhibition was “inactive”.

`COc1ccc(CCNc2ccnc3cc(Cl)ccc23)cc1OC` was tested. Which inhibition did it give?
The inhibition was “inactive”.

For `Clc1c2c(nc3ccccc13)CCCC2`, which inhibition is on record?
The inhibition was “inactive”.

`COc1ccc(CCNc2ncnc3ccccc23)cc1OC` was tested. Which inhibition did it give?
The inhibition was “inactive”.

`COc1cc(Br)c(CCNc2ccnc3ccccc23)cc1OC` was tested. Which inhibition did it give?
The inhibition was “inactive”.

How did the inhibition turn out when `Nc1c2ccccc2nc2ccccc12` was run?
Its inhibition is “inactive”.

With `COc1ccc(CCCNc2c3c(nc4ccccc24)CCCC3)cc1OC` as the compound, how does the inhibition read?
Its inhibition is “inactive”.

Which inhibition does the source give for `COc1ccc(CCNc2c3c(nc4ccc(C)cc24)CCCC3)cc1OC` here?
The inhibition was “inactive”.

How did the inhibition turn out when `COc1ccc(CCCN(C)c2c3ccccc3nc3ccccc23)cc1OC` was run?
Its inhibition is “inactive”.

`CCOc1ccc2nccc(NCCc3ccc(OC)c(OC)c3)c2c1` was tested. Which inhibition did it give?
Its inhibition is “inactive”.

`COc1ccc(CCN(C)c2ncnc3ccccc23)cc1OC` was tested. Which inhibition did it give?
The inhibition was “inactive”.

How did the inhibition turn out when `COc1ccc(CCN(C)c2ccnc3c(C)cccc23)cc1OC` was run?
Its inhibition is “inactive”.

For `COc1ccc(CCNc2ccnc3c(C)cccc23)cc1OC`, which inhibition is on record?
Its inhibition is “inactive”.

How did the inhibition turn out when `COc1cc(Br)c(CCNc2c3ccccc3nc3ccccc23)cc1OC` was run?
The inhibition was “inactive”.

`CCOc1ccc2nccc(N(C)CCc3ccc(OC)c(OC)c3)c2c1` was tested. Which inhibition did it give?
Its inhibition is “inactive”.
